Test results reported in ChEMBL document CHEMBL4020823, “Highly Selective, Potent, and Oral mTOR Inhibitor for Treatment of Cancer as Autophagy Inducer” (J Med Chem, 2018).
Calls of active or inactive are those of the source. The calls are words filed in the database; no cut-off is given here.

Assays:
MDA-MB-231 [1] = assay: Cell cycle arrest in human MDA-MB-231 cells assessed as accumulation at G0/G1 phase at 0.25 to 0.5 uM after 24 hrs by propidium iodide-staining based flow cytometric analysis; type: functional
Outline: (§1)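 Cells were seeded at 5 × 10^5 cells/mL. At 24 h after plating they were treated with increasing concentrations for 24 h, washed in PBS, and fixed in ice-cold 70% ethanol for at least 24 h. They were stained with propidium iodide plus RNase A for 30 min at 37 °C and analysed by flow cytometry for phase distribution.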

Mus musculus [2] = assay: Up regulation of LC3B levels in human T47D cells xenografted in BALB/c nude mouse administered via oral gavage after 3 weeks by hematoxylin and eosine staining based light microscopic assay; type: functional, cell-based
Outline: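 Tumors taken from daily-dosed T-47D xenograft mice, formalin-fixed and paraffin-embedded, cut into 5 μm sections. Sections deparaffinized, rehydrated, and incubated overnight at 4 °C with anti-LC3B at 1:100. Then biotin-labeled secondary for 1 h at room temperature, ABC-peroxidase with DAB, hematoxylin counterstain. Read by light microscopy.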

MDA-MB-231 [3] = assay: Cell cycle arrest in human MDA-MB-231 cells assessed as decrease in S-phase at 0.25 to 0.5 uM after 24 hrs by propidium iodide-staining based flow cytometric analysis; type: functional; outline: as §1
T47D [4] = assay: Antitumor activity against human T47D cells xenografted in BALB/c nude mouse assessed as decrease in tumor growth at 60 mg/kg, po administered via gavage after 3 weeks relative to control; type: functional; conditions: 504 h, read-out: TGI
MCF7 [5] = assay: Cell cycle arrest in human MCF7 cells assessed as decrease in S-phase at 0.25 to 0.5 uM after 24 hrs by propidium iodide-staining based flow cytometric analysis; type: functional; outline: as §1
SiHa [6] = assay: Cell cycle arrest in human SiHa cells assessed as accumulation at G0/G1 phase at 0.25 to 0.5 uM after 24 hrs by propidium iodide-staining based flow cytometric analysis; type: functional; outline: as §1
[7] = target: Phosphatidylinositol 4-phosphate 3-kinase C2 domain-containing subunit alpha (Homo sapiens) (UniProt O00443); assay: Inhibition of human PI3KC2alpha at 1 uM relative to control
Sequence of Phosphatidylinositol 4-phosphate 3-kinase C2 domain-containing subunit alpha (Homo sapiens) (O00443 whole entry, the tested form may be a part): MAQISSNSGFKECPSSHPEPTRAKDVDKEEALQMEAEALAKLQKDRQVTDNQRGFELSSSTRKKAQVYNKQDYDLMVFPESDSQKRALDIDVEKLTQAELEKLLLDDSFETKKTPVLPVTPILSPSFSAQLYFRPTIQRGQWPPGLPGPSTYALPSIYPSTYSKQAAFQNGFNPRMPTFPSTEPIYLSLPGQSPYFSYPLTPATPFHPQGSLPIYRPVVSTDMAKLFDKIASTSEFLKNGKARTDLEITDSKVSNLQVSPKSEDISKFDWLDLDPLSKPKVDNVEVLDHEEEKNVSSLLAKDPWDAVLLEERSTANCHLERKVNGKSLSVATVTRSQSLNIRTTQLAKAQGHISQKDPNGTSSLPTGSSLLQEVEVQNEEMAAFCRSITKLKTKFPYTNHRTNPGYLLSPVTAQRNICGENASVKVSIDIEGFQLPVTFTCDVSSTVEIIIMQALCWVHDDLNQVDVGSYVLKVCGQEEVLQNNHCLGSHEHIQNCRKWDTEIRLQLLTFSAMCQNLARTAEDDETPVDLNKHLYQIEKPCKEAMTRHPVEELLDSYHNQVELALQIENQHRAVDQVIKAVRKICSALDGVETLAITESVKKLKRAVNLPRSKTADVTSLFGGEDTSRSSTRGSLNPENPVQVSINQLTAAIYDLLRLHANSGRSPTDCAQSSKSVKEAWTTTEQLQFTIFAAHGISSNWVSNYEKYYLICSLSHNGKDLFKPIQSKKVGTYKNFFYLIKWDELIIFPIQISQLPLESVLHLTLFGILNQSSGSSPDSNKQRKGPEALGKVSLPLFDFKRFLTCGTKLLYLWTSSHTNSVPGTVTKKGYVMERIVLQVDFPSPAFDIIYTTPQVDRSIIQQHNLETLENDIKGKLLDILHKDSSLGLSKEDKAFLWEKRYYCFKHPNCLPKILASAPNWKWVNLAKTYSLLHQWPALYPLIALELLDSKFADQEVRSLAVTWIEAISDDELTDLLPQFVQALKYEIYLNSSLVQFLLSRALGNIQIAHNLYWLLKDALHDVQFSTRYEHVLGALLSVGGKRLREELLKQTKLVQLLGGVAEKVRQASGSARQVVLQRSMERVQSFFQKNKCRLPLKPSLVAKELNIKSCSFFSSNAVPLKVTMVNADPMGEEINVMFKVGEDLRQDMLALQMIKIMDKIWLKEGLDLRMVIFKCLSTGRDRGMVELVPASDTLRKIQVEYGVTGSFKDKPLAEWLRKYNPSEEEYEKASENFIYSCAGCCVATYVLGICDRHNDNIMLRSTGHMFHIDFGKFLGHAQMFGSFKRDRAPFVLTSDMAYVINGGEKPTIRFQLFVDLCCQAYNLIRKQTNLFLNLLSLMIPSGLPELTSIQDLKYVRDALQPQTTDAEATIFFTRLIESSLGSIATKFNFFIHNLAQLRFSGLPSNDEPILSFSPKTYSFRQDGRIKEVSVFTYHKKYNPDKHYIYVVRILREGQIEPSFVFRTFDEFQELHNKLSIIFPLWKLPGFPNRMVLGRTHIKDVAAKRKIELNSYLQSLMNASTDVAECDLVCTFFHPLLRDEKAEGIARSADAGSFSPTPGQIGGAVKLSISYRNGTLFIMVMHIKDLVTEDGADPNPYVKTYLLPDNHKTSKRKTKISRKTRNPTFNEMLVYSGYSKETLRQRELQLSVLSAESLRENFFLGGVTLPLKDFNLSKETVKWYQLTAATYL
Outline: (§2)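 Eurofins KinaseProfiler panel with compound at a single 1 μM concentration. ATP at the Km of each kinase. Result is % inhibition, mean of two independent experiments.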

MDA-MB-231 [8] = assay: Induction of autophagy in human MDA-MB-231 cells assessed as increase in LC3-2 level at 0.25 to 0.5 uM after 48 hrs by Western blot analysis; type: functional, cell-based
Outline: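 Cells treated with test agents at several concentrations for 2 days (48 h). LC3B-II detected by Western blot on lysates, with β-actin as internal control. Membranes blocked in 5% skim milk, primary antibodies at 4 °C overnight, peroxidase-conjugated anti-mouse or anti-rabbit IgG secondary, ECL detection.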

Homo sapiens [9] = species on record: Homo sapiens; assay: Inhibition of full length recombinant human PI3K p110alpha/p65alpha at 1 uM relative to control; outline: as §2
Homo sapiens [10] = species on record: Homo sapiens; assay: Inhibition of mTORC1 in human T47D cells assessed as reduction in 4E-BP1 phosphorylation at Ser65 residues at 0.25 to 0.5 uM by Western blot analysis; type: cell-based
Outline: (§3)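 Cells treated with the indicated concentrations, then whole-cell lysates immunoblotted. mTORC1 activity read as S6 and 4E-BP1 phosphorylation; mTORC2 activity read as AKT Ser473 phosphorylation. Blocking in 5% skim milk, primary antibodies at 4 °C overnight, peroxidase-conjugated secondary, ECL detection.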

T47D [11] = assay: Cell cycle arrest in human T47D cells assessed as decrease in S-phase at 0.25 to 0.5 uM after 24 hrs by propidium iodide-staining based flow cytometric analysis; type: functional; outline: as §1
[12] = Half life in Sprague-Dawley rat at 20 mg/kg, iv administered as single dose by HPLC analysis; type: ADME, organism-based; conditions: in vivo
Outline: (§4)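 Rats fasted overnight, then given one 20 mg/kg dose either iv or po. Blood was collected and centrifuged at once to obtain plasma. Plasma drug levels were measured by HPLC, and PK parameters were derived from the concentration-time data.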

Homo sapiens [13] = species on record: Homo sapiens; assay: Inhibition of mTORC2 in human MCF7 cells assessed as reduction in AKT phosphorylation at Ser473 residues at 0.25 to 0.5 uM by Western blot analysis; type: cell-based; outline: as §3
Homo sapiens [14] = species on record: Homo sapiens; assay: Inhibition of mTORC1 in human SiHa cells assessed as reduction in 4E-BP1 phosphorylation at Ser65 residues at 0.25 to 0.5 uM by Western blot analysis; type: cell-based; outline: as §3
NCI-H460 = assay: Growth inhibition of human H460 cells after 72 hrs by CCK8 assay; type: functional, cell-based; conditions: NCI-H460, 72 h
Outline: (§5)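 Cells were seeded at 2000–3000 per well and grown 24 h in serum-containing medium. They were then exposed to serially diluted compound for 72 h at 37 °C, 5% CO2. CCK8 reagent was added for 1–4 h and absorbance read at 450 nm. Inhibition = (AC − AS)/(AC − Ab) × 100%. IC50 is the average of at least three independent determinations.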

SiHa [15] = assay: Growth inhibition of human SiHa cells after 72 hrs by CCK8 assay; type: functional, cell-based; outline: as §5
[16] = Protein binding in human plasma at 4 uM after 4 hrs by equilibrium dialysis method; type: ADME, cell-free; conditions: read-out: PPB (converted)
Outline: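 Plasma protein binding measured in rabbit and human plasma with compound at 4 μM over a 4 h period; result given as percent bound.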

Homo sapiens [17] = species on record: Homo sapiens; assay: Inhibition of mTORC1 in human SiHa cells assessed as reduction in 4E-BP1 phosphorylation at Thr37/46 residues at 0.25 to 0.5 uM by Western blot analysis; type: cell-based; outline: as §3
Mus musculus [18] = assay: Down regulation of AKT phosphorylation at Ser473 residues in human T47D cells xenografted in BALB/c nude mouse administered via oral gavage after 3 weeks by hematoxylin and eosine staining based light microscopic assay; type: functional, cell-based
Outline: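 Tumours from the oral 3-week T-47D xenograft study were formalin-fixed, paraffin-embedded and cut into 5 μm sections. Sections were deparaffinized, rehydrated and incubated overnight at 4 °C with phospho-specific primary antibody at 1:100. Biotin secondary was applied for 1 h at room temperature, then ABC-peroxidase/DAB with hematoxylin counterstain. Sections were viewed by light microscopy.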

Mus musculus [19] = species on record: Mus musculus; assay: Inhibition of full length recombinant mouse p85alpha/PI3K p110alpha H1047R mutant at 1 uM relative to control; outline: as §2
[20] = Half life in Sprague-Dawley rat at 20 mg/kg, po administered as single dose by HPLC analysis; type: ADME, organism-based; conditions: in vivo; outline: as §4
Homo sapiens [21] = species on record: Homo sapiens; assay: Inhibition of mTORC1 in human MCF7 cells assessed as reduction in 4E-BP1 phosphorylation at Ser65 residues at 0.25 to 0.5 uM by Western blot analysis; type: cell-based; outline: as §3
MCF7 [22] = assay: Induction of autophagy in human MCF7 cells assessed as increase in LC3-2 level at 0.25 to 0.5 uM after 48 hrs by Western blot analysis; type: functional, cell-based
Outline: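 Cells were treated for 48 h (2 days) with varying concentrations. Whole-cell lysates were immunoblotted for LC3B-II with β-actin as the internal control. Membranes were blocked in 5% skim milk, incubated with primary antibody overnight at 4 °C, then with peroxidase-conjugated secondary, and developed by ECL.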

MCF7 [23] = assay: Induction of autophagy in human MCF7 cells assessed as increase in LC3-2 puncta level after 48 hrs by immunofluorescence staining based microscopic analysis; type: functional, cell-based
HeLa = assay: Growth inhibition of human HeLa cells after 72 hrs by CCK8 assay; type: functional, cell-based; outline: as §5

With N#CCN1CCC(n2c(=O)cnc3cnc4ccc(-c5ccc(N)nc5)cc4c32)CC1 the Activity (MDA-MB-231 [1]) was “Active”, the Activity (Mus musculus [2]) was “Dose-dependent effect” and the Activity (MDA-MB-231 [3]) was “Active”. For the same compound, the inhibition in vivo at 60 mg/kg (T47D [4]) was 83.7%, the Activity (MCF7 [5]) was “Active” and the Activity (SiHa [6]) was “Active”. For the same compound, the inhibition [7] was 4%, the Activity (MDA-MB-231 [8]) was “Active” and the inhibition (Homo sapiens [9]) was 5%. For the same compound, the inhibition (Homo sapiens [10]) was “Active”, the Activity (T47D [11]) was “Active” and the half-life [12] was 7.57 h. The inhibition (Homo sapiens [13]) was “Active”, the inhibition (Homo sapiens [14]) was “Active” and the IC50 (NCI-H460) was 1780 nM. The IC50 (SiHa [15]) was 110 nM, the fraction unbound at 4 h, 4 µM [16] was 0.36 and the inhibition (Homo sapiens [17]) was “Active”. For the same compound, the Activity (Mus musculus [18]) was “Dose-dependent effect”, the inhibition (Mus musculus [19]) was 7% and the half-life [20] was 9.98 h. For the same compound, the inhibition (Homo sapiens [21]) was “Active”, the Activity (MCF7 [22]) was “Active” and the Activity (MCF7 [23]) was “Dose-dependent effect”. It also gave an IC50 (HeLa) of 441 nM.
